From ChEMBL document CHEMBL1145339, “N1-Benzoyl-N2-[1-(1-naphthyl)ethyl]-trans-1,2-diaminocyclohexanes: Development of 4-chlorophenylcarboxamide (calhex 231) as a new calcium sensing receptor ligand demonstrating potent calcilytic activity” (J Med Chem, 2006)
Activity calls are given as the source filed them. The rule behind the calls is not given here.

Columns and labels:
Type in all cases: functional, cell-based
[1] = target: T1, Extracellular calcium-sensing receptor (Rattus norvegicus) (UniProt P48442); assay: Activity at rat CaSR in CHO cells assessed as inhibition of calcium ion-induced [3H]inositol phosphate accumulation at 10 uM
T1 sequence (whole entry): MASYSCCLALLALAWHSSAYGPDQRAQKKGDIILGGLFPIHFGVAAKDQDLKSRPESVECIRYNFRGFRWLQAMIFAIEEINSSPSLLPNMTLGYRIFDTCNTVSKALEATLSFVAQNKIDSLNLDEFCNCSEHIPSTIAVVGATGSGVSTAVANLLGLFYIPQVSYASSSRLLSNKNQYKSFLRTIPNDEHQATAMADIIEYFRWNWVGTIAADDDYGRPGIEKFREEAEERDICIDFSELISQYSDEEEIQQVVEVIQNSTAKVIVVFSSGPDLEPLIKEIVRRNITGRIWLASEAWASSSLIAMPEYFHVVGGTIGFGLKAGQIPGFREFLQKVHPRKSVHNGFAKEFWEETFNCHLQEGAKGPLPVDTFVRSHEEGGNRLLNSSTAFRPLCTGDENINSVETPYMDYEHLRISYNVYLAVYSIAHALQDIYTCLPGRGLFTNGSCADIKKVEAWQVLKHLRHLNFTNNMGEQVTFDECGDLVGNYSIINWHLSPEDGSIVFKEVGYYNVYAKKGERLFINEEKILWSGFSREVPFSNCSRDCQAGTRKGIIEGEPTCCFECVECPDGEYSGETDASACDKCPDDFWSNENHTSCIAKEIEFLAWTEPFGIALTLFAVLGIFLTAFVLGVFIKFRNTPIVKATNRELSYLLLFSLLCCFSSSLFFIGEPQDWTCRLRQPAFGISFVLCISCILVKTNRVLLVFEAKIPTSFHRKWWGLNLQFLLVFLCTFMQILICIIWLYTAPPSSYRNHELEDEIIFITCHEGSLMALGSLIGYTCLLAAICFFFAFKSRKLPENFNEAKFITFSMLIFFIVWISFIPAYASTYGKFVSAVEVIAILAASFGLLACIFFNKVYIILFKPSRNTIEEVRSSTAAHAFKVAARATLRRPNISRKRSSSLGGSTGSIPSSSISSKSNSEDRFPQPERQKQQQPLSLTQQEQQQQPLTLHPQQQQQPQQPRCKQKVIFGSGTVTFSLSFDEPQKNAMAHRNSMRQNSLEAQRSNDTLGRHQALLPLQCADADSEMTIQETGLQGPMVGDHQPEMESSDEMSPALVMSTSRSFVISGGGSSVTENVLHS
Outline: (§1)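 CHO cells stably transfected with rat CaSR, grown in basal Ham's F-12 (0.3 mM Ca2+, 0.6 mM Mg2+). Overnight labelling with myo-[3H]inositol (0.5 µCi/mL). Cells washed, then 15 min at 37°C in basal medium with 10 mM LiCl, then 30 min at 37°C with 9 mM Ca2+ plus compound (10 mM ethanol stock diluted in medium). Reaction stopped with HClO4; [3H]IP isolated by ion exchange.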

[2] = target: T1, Extracellular calcium-sensing receptor (Rattus norvegicus); assay: Activity at rat CaSR in CHO cells assessed as inhibition of calcium ion-induced [3H]inositol phosphate accumulation at 1 uM; outline: as §1
[3] = target: T2, Extracellular calcium-sensing receptor (Rattus norvegicus, UniProt P48442); assay: Activity at rat CaSR in CHO cells assessed as inhibition of calcium ion-induced [3H]inositol phosphate accumulation; outline: as §1
T2 sequence (P48442 whole entry): T1 sequence (whole entry)

| inhibition [1] | inhibition [2] [%] | IC50 [3] [nM] | SMILES |
| --- | --- | --- | --- |
| 75% | – | – | CC(N[C@@H]1CCCC[C@H]1NS(=O)(=O)c1ccc(C(F)(F)F)cc1)c1cccc2ccccc12 (some centres undefined) |
| 62% | 12 | 8000 | COc1ccc(S(=O)(=O)N[C@@H]2CCCC[C@H]2NC(C)c2cccc3ccccc23)cc1 (some centres undefined) |
| – | 36 | – | CC(N[C@@H]1CCCC[C@H]1NC(=O)c1ccccc1C(F)(F)F)c1cccc2ccccc12 (relative stereo) |
| 95% | – | 1700 | C[C@@H](N[C@@H]1CCCC[C@H]1NC(=O)c1ccc(OC(F)(F)F)cc1)c1cccc2ccccc12 |
| 20% | – | – | C[C@H](N[C@H]1CCCC[C@@H]1NS(=O)(=O)c1ccc(OC(F)(F)F)cc1)c1cccc2ccccc12 |
| 90% | – | 2600 | C[C@@H](N[C@H]1CCCC[C@@H]1NS(=O)(=O)c1ccc(OC(F)(F)F)cc1)c1cccc2ccccc12 |
| 68% | 19 | – | CC(N[C@@H]1CCCC[C@H]1NC(=O)c1ccccc1Cl)c1cccc2ccccc12 (relative stereo) |
| 95% | 50 | 900 | CC(N[C@@H]1CCCC[C@H]1NC(=O)c1ccc(OC(F)(F)F)cc1)c1cccc2ccccc12 (relative stereo) |
| inactive | – | – | C[C@H](N[C@@H]1CCCC[C@H]1NS(=O)(=O)c1ccc(OC(F)(F)F)cc1)c1cccc2ccccc12 |
| 78% | 33 | – | CC(N[C@@H]1CCCC[C@H]1NC(=O)c1ccccc1)c1cccc2ccccc12 (relative stereo) |
| 103% | 82 | – | CC(N[C@@H]1CCCC[C@H]1NC(=O)c1ccc(Cl)c(Cl)c1)c1cccc2ccccc12 (relative stereo) |
| 1% | – | – | CC(N[C@@H]1CCCC[C@H]1NC(=O)Oc1ccccc1)c1cccc2ccccc12 (relative stereo) |
| 32% | – | – | C[C@@H](N[C@@H]1CCCC[C@H]1NS(=O)(=O)c1ccc(OC(F)(F)F)cc1)c1cccc2ccccc12 |
| inactive | – | – | C[C@H](N[C@H]1CCCC[C@@H]1NC(=O)c1ccc(OC(F)(F)F)cc1)c1cccc2ccccc12 |
| 100% | – | 250 | C[C@@H](N[C@H]1CCCC[C@@H]1NC(=O)c1ccc(OC(F)(F)F)cc1)c1cccc2ccccc12 |
| 78% | 8 | 5400 | CC(N[C@@H]1CCCC[C@H]1NS(=O)(=O)c1ccc(OC(F)(F)F)cc1)c1cccc2ccccc12 (relative stereo) |
| 76% | 35 | – | CC(N[C@@H]1CCCC[C@H]1NC(=O)c1ccccn1)c1cccc2ccccc12 (relative stereo) |
| 22% | – | – | C[C@H](N[C@@H]1CCCC[C@H]1NC(=O)c1ccc(OC(F)(F)F)cc1)c1cccc2ccccc12 |

The next lines start with the molecule.

| SMILES | inhibition [1] | inhibition [2] [%] | IC50 [3] [nM] |
| --- | --- | --- | --- |
| CC(N[C@@H]1CCCC[C@H]1NS(=O)(=O)c1cccc(Cl)c1)c1cccc2ccccc12 (relative stereo) | 60% | – | – |
| CC(N[C@@H]1CCCC[C@H]1NS(=O)(=O)c1ccc(Cl)cc1)c1cccc2ccccc12 (some centres undefined) | 73% | – | – |
| CC(N[C@@H]1CCCC[C@H]1NS(=O)(=O)c1cccc(C(F)(F)F)c1)c1cccc2ccccc12 (relative stereo) | 44% | – | – |
| CC(N[C@@H]1CCCC[C@H]1NC(=O)c1ccc(Cl)cc1)c1cccc2ccccc12 (relative stereo) | 106% | 90 | – |
| CC(C)(Cc1ccc2ccccc2c1)NC[C@@H](O)COc1cccc(Cl)c1C#N | 87% | 77 | 460 |
| CC(N[C@H]1CCCC[C@@H]1NS(=O)(=O)c1ccc([N+](=O)[O-])cc1)c1ccc(-c2ccccc2)cc1 (relative stereo) | 7% | – | – |
| O=[N+]([O-])c1ccc(S(=O)(=O)N[C@@H]2CCCC[C@H]2NCc2cccc3ccccc23)cc1 (relative stereo) | 6% | 1 | – |
| CC(N[C@@H]1CCCC[C@H]1NS(=O)(=O)c1ccc(Cl)c(Cl)c1)c1cccc2ccccc12 (relative stereo) | 60% | – | – |
| COc1ccc(OC)c(S(=O)(=O)N[C@@H]2CCCC[C@H]2NC(C)c2cccc3ccccc23)c1 (relative stereo) | 0% | – | – |
| CC(N[C@@H]1CCCC[C@H]1NS(=O)(=O)c1ccc([N+](=O)[O-])cc1)c1ccc2ccccc2c1 (relative stereo) | 20% | 1 | – |
| CC(N[C@@H]1CCCC[C@H]1NS(=O)(=O)c1ccc([N+](=O)[O-])cc1)c1cccc2ccccc12 (relative stereo) | 56% | – | – |
| CC(N[C@@H]1CCCC[C@H]1NS(=O)(=O)c1ccc(Cl)c(Cl)c1Cl)c1cccc2ccccc12 (relative stereo) | 59% | – | – |
| CC(N[C@@H]1CCCC[C@H]1NC(=O)c1cc2ccccc2[nH]1)c1cccc2ccccc12 (relative stereo) | – | 33 | – |
